Rows were chosen to be rich in hits. Some 1.8% of all compounds tested hit in one or more screens of this group.
Jurkat NFkB inh: inhibitors of the PMA/ionomycin-induced NF-kB reporter in Jurkat cells; inhibition, % at 4 µM; AID 435003; 330,000 tested, 0.53% active; PMA/ionomycin-induced NF-kB luciferase reporter, luminescence; in the data active = inhibition above about 50%
NR2E3 ag-1: activates human NR2E3 receptor; inhibition of corepressor binding, % at 3.98 µM; Q9Y5X4; 360,000 tested, 0.35% active; AID 602229; CHO-S Gal4-NCOR/VP16-NR2E3 two-hybrid, luciferase;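 active = inhibition above the mean of all tested compounds plus 3 SD, cut at about 70% in these data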;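 note: 0% = DMSO with NR2E3 transfected cells and 100% = cells lacking NR2E3 construct; higher means lower luciferase signal from less NR2E3 corepressor binding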
697 NFkB inh: lowers PMA/ionomycin-induced NF-kB signal in 697 B cells. 330,000 tested, 0.33% active. inhibition, % at 4 µM. 697 B-cell NF-kB luciferase reporter, 16 h. AID 435022; in the data active = inhibition above about 35%
NR2E3 ag-2: activates human photoreceptor nuclear receptor NR2E3 | GST-NR2E3/biotin-RetCOR TR-FRET, 1536-well | inhibition of corepressor binding, % at 4.78 µM | 320,000 tested, 0.12% active;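 active = percent inhibition above the cutoff of mean plus 3 SD of all tested compounds, set per screening campaign, cut at about 20% in these data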;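 note: 0% = DMSO wells and 100% = biotin wells as full block of FRET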
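Test system – NR2E3–RetCOR corepressor complex · Quantity – NR2E3 fusion 1.35 nM · Buffer or medium – Tris pH 7.5 · Incubation – Compound–protein incubation for 5 h at 4 °C · Technique – TR-FRET, Eu(K)-anti-GST donor, streptavidin-D2 acceptor, ex 340, em 617/671 nm · Evaluation – percent inhibition of 671/617 nm emission ratio versus biotin and DMSO controls · Plate – 1536-well format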
Gli-Sufu block: antagonists of Gli-Sufu signaling | inhibition, % at 5 µM | 340,000 tested, 0.74% active | Sufu-KO-LIGHT fibroblasts, Gli luciferase reporter luminescence;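 active = inhibition above about 55%, limit read from the data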;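 note: 0% = DMSO-treated cells and 100% = wells with medium but no cells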
GalR3 antagonist: antagonists of human GalR3; O60755; HEK293 GalR3-CNG cAMP membrane potential fluorescence; galR3 body fused to GalR1 C-terminus; inhibition, % at 3 µM; 360,000 tested, 0.44% active; AID 651719;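 active = inhibition above the screen-wide average plus 3 SD, cut at about 13% in these data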;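 note: forskolin and galanin both at EC90 stimulate the cells; cAMP rise reported by CNG channel membrane potential dye signal; 0% = forskolin plus galanin with DMSO and 100% = forskolin alone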
Target sequence (O60755 1-299 limits assumed): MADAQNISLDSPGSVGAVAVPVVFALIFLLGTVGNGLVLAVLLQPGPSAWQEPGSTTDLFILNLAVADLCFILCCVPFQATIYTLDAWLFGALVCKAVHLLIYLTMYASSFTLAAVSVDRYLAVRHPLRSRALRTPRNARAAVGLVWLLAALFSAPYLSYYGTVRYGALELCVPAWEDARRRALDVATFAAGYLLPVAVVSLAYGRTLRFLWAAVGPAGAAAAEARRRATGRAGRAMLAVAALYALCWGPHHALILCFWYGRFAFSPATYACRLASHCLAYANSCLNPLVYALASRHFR
Gli antag conf: confirmation of Gli-SUFU pathway antagonists; shares compounds with Gli-Sufu block; Sufu-KO-LIGHT cells, Gli luciferase reporter, luminescence; inhibition, % at 5 µM; 2,500 tested, 40% active; AID 602428;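 active = mean inhibition at 5 µM reaching about 45%, limit read from the data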;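 note: plate controls were DMSO-treated cells for no effect and wells lacking cells for full effect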
SufuKO cytotox: counter-screen for Gli-SUFU antagonists: cytotoxicity. shares compounds with Gli-Sufu block. Sufu-KO-LIGHT cells cytotoxicity, ATP luminescence. cytotoxicity, % at 5 µM. 2,500 tested, 32% active. AID 651994;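 active = mean cytotoxicity at 5 µM above about 25%, limit read from the data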;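 note: cells exposed to compound overnight for roughly 16 to 18 hours; plate controls were DMSO wells with cells for no effect and medium without cells for full effect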
Wnt3a cs: counter-screen for Gli-SUFU antagonists: Wnt3a reporter inhibition | shares compounds with Gli-Sufu block | Wnt-LIGHT cells, Wnt3a-driven luciferase reporter, luminescence | inhibition, % at 6.25 µM | 2,500 tested, 20% active;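 active = mean inhibition above about 25%, limit read from the data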
Numbers without * were called inactive; . = no result given.

SMILES	Jurkat NFkB inh	NR2E3 ag-1	697 NFkB inh	NR2E3 ag-2	Gli-Sufu block	GalR3 antagonist	Gli antag conf	SufuKO cytotox	Wnt3a cs
Cc1[nH]c2ccccc2c1CC(=O)Nc1ccc(Nc2cccnc2)c(-c2cc(C(F)(F)F)cc(C(F)(F)F)c2)c1	.	.	.	.	.	-9	.	.	.
Cn1c(-c2ccc(C(C)(C)C)cc2)n[nH]c1=S	3	-38	-20	-1	8	1	.	.	.
CS(=O)(=O)c1cccc(C(=O)Nc2cccc(S(=O)(=O)N3CCCC3)c2)c1	-8	10	28	.	-5	-6	.	.	.
Cc1csc(SCC(=O)Nc2ccccc2)n1	-2	14	12	-1	-12	1	.	.	.
CC(C)CCN(C)[C@H]1C[C@H]2c3[nH]c4ccccc4c3CCN2C[C@H]1[C@H](C)O	.	.	.	.	.	-7	.	.	.
CNC[C@@H]1OCc2ccccc2-c2c(n(C)c3ccccc23)C(=O)N([C@@H](C)CO)C[C@@H]1C	.	.	.	.	.	-4	.	.	.
CCOc1cc(/C=N/O)ccc1OCc1ccc(F)cc1	-14	-3	3	1	-13	0	.	.	.
CCOc1ccc(NC(=S)NNc2ccnc3cc(Cl)ccc23)cc1	-12	-36	4	-1	56*	-6	66*	21	-31
Cc1cc(OCC(=O)NNC(=S)NCC2CCCO2)cc(C)c1Cl (stereo not drawn)	27	-26	-37	-2	7	-1	.	.	.
CCC(CC)COC(=O)C1=C(C)NC(=O)NC1c1cccc([N+](=O)[O-])c1 (stereo not drawn)	-23	19	-64	-2	62*	-7	25	3	-25
O=C(CCc1c[nH]c2ccccc12)OCC(=O)N1CCN(S(=O)(=O)c2ccccc2)CC1	13	-24	2	-3	-1	-5	.	.	.
C#CCOc1ccc(C2C3=C(CCCC3=O)N(CC(=O)O)C3=C2C(=O)CCC3)cc1Br	-18	-15	-1	1	-8	-3	.	.	.
COCCNC(=O)CCn1nc(-c2ccc(Cl)cc2)c2ccccc2c1=O	4	-28	9	-1	50	.	6	1	-1
CN1CC[C@@H]2CN(S(=O)(=O)c3ccccc3)[C@H](c3ccccc3Br)C[C@@H]21	.	.	.	.	.	-7	.	.	.
CC1=C(c2ccccc2)C(=O)C(C)(C)CC1=O	.	.	.	.	.	-4	.	.	.
Nc1ncnc2c1ncn2[C@@H]1O[C@H](C(=O)NS(=O)(=O)c2cccc(F)c2)[C@@H](O)[C@H]1O	.	4	.	.	.	-3	.	.	.
COC(=O)c1sc(N)c(C(=O)OC)c1CSc1nnnn1C	-4	-16	7	2	99*	4	24	2	11
OC(CN1CCCCCC1)CN(c1ccccc1)c1ccccc1 (stereo not drawn)	16	-1	-9	-2	52	-7	16	12	-30
COC(=O)C1=C(C)N(Cc2ccc(C(F)(F)F)cc2)C(=NCc2ccc(OC)cc2)NC1c1ccccc1C(F)(F)F (stereo not drawn)	.	.	.	.	.	4	.	.	.
CCn1ncc2c(=O)c(C(=O)c3ccccc3)c[nH]c21	.	.	.	.	.	-7	.	.	.
CCN(Cc1ccncc1)C(=O)C1CCN(S(=O)(=O)c2cccs2)CC1	-4	8	13	-6	99*	1	13	18	10
CC(C)(C)[C@H]1COC(=O)[C@H](NC(=O)OCC2c3ccccc3-c3ccccc32)C/C=C\C[C@@H](CC(=O)N[C@@H](CO)Cc2ccccc2)C(=O)N1	13	-10	-1	.	57*	-2	51*	20	-32
CN(Cc1nc2ccccc2c(=O)[nH]1)Cc1nc2ccsc2c(=O)[nH]1	-3	0	8	-2	62*	-4	31	12	39*
COc1cc(CCC(O)CC(=O)CCc2ccccc2)ccc1O (stereo not drawn)	-5	1	-15	1	6	-6	.	.	.
O=C(CCCn1nnnc1CN1CCOCC1)N1CCC(c2ccc(F)cc2)C1 (stereo not drawn)	-9	-24	-28	1	97*	-1	21	10	-27

Bioassay records (PubChem BioAssay)
